Bioassay records deposited in PubChem BioAssay by Broad Institute.
FN deposit inh – inhibitors of fibronectin matrix deposition, primary screen, AH1F cells, Alexa488-fibronectin fluorescence, plate reader. inhibition, % at 12.6 µM. hit rate 0.086% among 350,000. AH1F fibroblasts, overnight;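 active = mean inhibition across replicates of 30% or more, regardless of how many single replicates reach that level; inconclusive = mean under 30% yet at least half of replicates reach 30%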;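 note: positive control wells lacked labelled fibronectin entirely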
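Assay system: AH1F fibroblast monolayer, labelled fibronectin deposition. Amount: 10000 cells per well. Also added: labelled fibronectin 24 nM. Compound: single-point pinned compound. Incubation: cell attachment 1 h, compound and FN exposure overnight. Detection: fluorescence after three HBSS washes, excitation 485 nm, emission 525 nm. Read-out: inhibition of fibronectin deposition signal.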
RAD52 anneal inh – RAD52 DNA annealing inhibitors, primary screen, biochemical, FRET, single point, set 2; DNA repair protein RAD52 homolog (Homo sapiens), P43351; recombinant RAD52 DNA annealing, FRET fluorescence; inhibition, % at 18.7 µM; hit rate 0.46% among 360,000;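 active = every replicate showing at least 50% inhibition; inconclusive = mean inhibition at least 50% but not in every replicate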
RAD54 inh – inhibitors of human RAD54 branch migration, primary screen, biochemical, fluorescence, single point. DNA repair and recombination protein RAD54-like (Homo sapiens), Q92698. AID 602329, 2012. RAD54 Holliday junction branch migration, FAM/BHQ fluorescence. hit rate 0.14% among 360,000. inhibition, % at 10.4 µM;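 active = mean normalized replicate activity at least 40 and at least half of replicates scoring 40 or more; inconclusive = only one of the two criteria met; inactive = mean below 40 and under half of replicates reaching 40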;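 note: 0% = median of neutral control wells and 100% = median of positive control wells; inhibitors cause a drop in the FAM fluorescence signal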
Target sequence (Q92698 whole entry, looked up): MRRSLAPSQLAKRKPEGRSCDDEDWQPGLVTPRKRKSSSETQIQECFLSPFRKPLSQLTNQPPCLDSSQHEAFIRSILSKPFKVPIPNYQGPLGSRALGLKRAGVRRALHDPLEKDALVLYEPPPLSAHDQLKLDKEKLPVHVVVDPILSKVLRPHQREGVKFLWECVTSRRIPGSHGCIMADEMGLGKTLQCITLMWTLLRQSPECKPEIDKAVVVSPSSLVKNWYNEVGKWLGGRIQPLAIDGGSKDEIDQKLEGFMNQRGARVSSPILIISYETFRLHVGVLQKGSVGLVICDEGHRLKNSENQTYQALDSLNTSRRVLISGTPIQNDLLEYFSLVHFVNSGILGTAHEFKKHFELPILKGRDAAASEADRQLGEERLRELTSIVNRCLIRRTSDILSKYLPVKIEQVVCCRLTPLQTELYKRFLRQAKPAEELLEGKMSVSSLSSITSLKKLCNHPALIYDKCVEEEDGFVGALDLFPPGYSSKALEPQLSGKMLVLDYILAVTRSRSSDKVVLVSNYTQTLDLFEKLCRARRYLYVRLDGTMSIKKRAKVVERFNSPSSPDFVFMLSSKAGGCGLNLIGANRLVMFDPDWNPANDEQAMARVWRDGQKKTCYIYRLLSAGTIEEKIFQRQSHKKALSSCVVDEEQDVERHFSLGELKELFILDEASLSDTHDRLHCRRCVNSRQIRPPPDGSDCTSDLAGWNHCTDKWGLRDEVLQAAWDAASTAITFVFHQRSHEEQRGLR
PAX8 inh HTS – inhibitors of PAX8-driven TPO luciferase reporter, primary screen, RMG-I cells, single concentration. hit rate 1.2% among 360,000. inhibition, % at 12.6 µM. SteadyGlo, 24 h;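 active = mean replicate inhibition at least 60% with every replicate also reaching 60%; inconclusive = only one of the two criteria is met; inactive = mean below 60% and not all replicates reaching 60%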;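 note: luciferase light reporting Pax8 driven TPO promoter activity; plate controls were median of neutral control wells for no effect and mitoxantrone controls for full effect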
* = called active by the depositor; i = inactive; ? = inconclusive; · = not tested or not shown; ! = a repeat was not active. Shown are actives, neighbours in structure and some others; about 1.3% of the full set was active somewhere.

SMILES	FN deposit inh	RAD52 anneal inh	RAD54 inh	PAX8 inh HTS
O=C(Nc1cccc(N2C(=O)C=CC2=O)c1)c1cccs1	-4	-13	-8	66*
COc1cccc(NC(=S)N/N=C2\CC(C)(C)Oc3ccc(O)cc32)c1	-5	-14	·	13
N#Cc1c(N)n(C2OC(CO)C(O)C2O)c2ncnc(N)c12 (centres undefined)	34*	-6	·	109*
CCCC(=O)N(Cc1cc(=O)[nH]c2ccccc12)c1cccc(C)c1	1	-26	-5	5
O=C(C[C@@H]1CC[C@@H]2[C@H](COC[C@@H](O)CN2S(=O)(=O)c2cccc(Cl)c2)O1)Nc1ccc(-c2ccccc2)cc1	-8	13	-13	83*
C[C@@H]1CN([C@H](C)CO)C(=O)c2cc(NC(=O)Nc3ccc(C(F)(F)F)cc3)ccc2O[C@@H](C)CCCCO[C@H]1CN(C)S(=O)(=O)c1ccc(F)cc1	1	12	-5	78*
Cc1ccc(S(=O)(=O)Nc2ccc3c(c2)C(=O)N([C@H](C)CO)C[C@@H](C)[C@@H](CN(C)S(=O)(=O)c2ccccc2)OCCCC[C@@H](C)O3)cc1	12	17	·	26
CC[C@@H](C)[C@@H]1CN([C@@H](CN2CCC[C@H]2CN2C(N)=NC[C@H]2C(C)C)C(C)C)C(=N)N1CCCC1CCCC1	-4	45	22	84*
O=C(NCc1cc(C(F)(F)F)ccc1Cl)c1cccc2c1C(=O)c1ccc(N3CCCCC3)cc1S2(=O)=O	-1	-390	-19	14
COC(=O)c1sc(NC(=O)c2cc(-c3ccccc3)nc3ccccc23)c(C#N)c1C	·	·	-2	·
COc1cc(-c2cnc3c(NC=O)cc(-c4ccc(C)cc4)cn23)cc(OC)c1OC	-46	-13	5	90*
C=CC(=O)N1C/C(=C/c2ccc(Cl)cc2)C(=O)/C(=C\c2ccc(Cl)cc2)C1	-4	-18	·	110*
CC(=O)OCC1=C(C(=O)O)N2C(=O)C(NC(=O)Cn3nc(C(F)F)c(Cl)c3C)C2SC1 (centres undefined)	6	-19	-13	24
CCC(=O)NC(c1ccco1)c1cc(Cl)c2cccnc2c1O (centres undefined)	1	-15	·	85*
c1ccc(CNCCCNCCCCNCCCNCc2ccccc2)cc1	16	-46	·	86*
C=CCNC(=S)N/N=C(\C)c1ccccn1	·	·	9	95*
CCOC(=O)C1=C(C)Nc2nc3ccccc3n2C1c1ccncc1 (centres undefined)	14*	·	-2	·
CCOCCOC(=O)c1[nH]c2c(c1C)C(=O)CC(c1ccccc1)C2 (centres undefined)	-27	1	17	82*
C[C@@H]1CN([C@H](C)CO)C(=O)Cc2cc(NC(=O)Cc3ccccc3)ccc2O[C@@H]1CN(C)Cc1ccc(C(F)(F)F)cc1	-5	-12	0	86*
Oc1ccc(C[C@H]2CN([C@@H](Cc3ccc(O)cc3)CN3CCC[C@@H]3CN3C(=S)NC[C@@H]3Cc3ccccc3)C(=S)N2CC2CCCCCC2)cc1	-6	-4	-13	89*
CCC(=O)N1C[C@@H](C)[C@H](OC)CN(C)C(=O)c2cc(NC(=O)c3ccc(F)cc3)ccc2OC[C@@H]1C	2	9	-9	4
O=[N+]([O-])c1ccc(-c2nc(NCC3CCCO3)c3ccccc3n2)cc1 (centres undefined)	2	-9	·	0
O=C(Nc1nnc(COc2ccc(Br)cc2)s1)c1ccco1	-3	-11	-6	22
O=C(NCCc1ccccc1)c1ccc2c(c1)OCCCO2	-1	-2	-3	110*
C[C@@H]1CN([C@H](C)CO)C(=O)c2cc(NC(=O)Nc3ccc(F)cc3)ccc2O[C@@H](C)CCCCO[C@H]1CN(C)Cc1ccc2c(c1)OCO2	·	16	1	66*
SMILES	FN deposit inh	RAD52 anneal inh	RAD54 inh	PAX8 inh HTS
Cc1ccc(S(=O)(=O)N(C)C[C@H]2OCCCC[C@@H](C)Oc3ccc(NS(=O)(=O)c4ccc(Cl)cc4)cc3C(=O)N([C@@H](C)CO)C[C@H]2C)cc1	-5	0	-30	73*
C[C@@H](O)C1NC(=O)[C@H](CCCCN)NC(=O)c2cc([N+](=O)[O-])cc(F)c2NCCCC[C@@H](C(N)=O)NC1=O (some centres undefined)	·	·	54*	·
C[C@@H]1CCCCO[C@@H](CN(C)C)[C@H](C)CN([C@@H](C)CO)C(=O)c2cc(NC(=O)Nc3ccc(C(F)(F)F)cc3)ccc2O1	·	53*	6	21
NC(=O)[C@H]1CC2(CC(c3cccc(NC(=O)COc4ccc(Cl)cc4)c3)=NO2)CN1C(=O)C(c1ccccc1)c1ccccc1 (some centres undefined)	3	-28	-2	89*
CN1CCN(C(=O)C[C@@H]2C[C@@H]3c4cc(NC(=O)CC5CC5)ccc4O[C@@H]3[C@H](CO)O2)CC1	0	1	6	·
CCn1nc(C)cc1-c1nnc(Sc2ncc([N+](=O)[O-])s2)n1C	8	-20	3	78*
CCOc1ccc(Br)cc1S(=O)(=O)NC1CCCC1	5	-8	3	-6
CCOc1ccc(N2C(=O)C3C4C=CC([C@H]5CC45)[C@@H]3C2=O)cc1 (some centres undefined)	-5	15	-21	-5
Cc1ccc(C)c(-c2cc(C(=O)Nc3cccc(C(=O)O)c3)c3ccccc3n2)c1	4	-9	·	83*
Cn1cc(/C=C(\NC(=O)c2ccccc2Cl)C(=O)NCCN2CCOCC2)c2ccccc21	10	-6	0	-1
Cc1ccc(NC(=O)c2ccc(N/N=C/c3cccc(O)c3)c([N+](=O)[O-])c2)cc1	·	·	1	·
OC[C@H]1[C@H](c2ccc(C#Cc3ccccc3F)cc2)[C@H]2CN(CC3CCOCC3)CCCCN21	9	17	7	6
COc1ccc(-c2[nH]ncc2CNC(C)CCn2cccn2)c(F)c1 (centres undefined)	2	-6	-7	2
O=C(Nc1nc(-c2ccccn2)cs1)c1cc(S(=O)(=O)N2CCOCC2)ccc1F	14	-48	6	51
COc1cc(NC(C)CCCNC(C)C)c2ncccc2c1OC (centres undefined)	1	-37	-13	30
COc1cccc(C(=O)Nc2ccc3c(c2)OC[C@@H](C)N(CCc2ccccc2)C[C@H](C)[C@H](OC)CN(C)C3=O)c1	8	8	-10	4
CC(C)N(CCn1c(=S)[nH]c2ccccc2c1=O)C(C)C	·	·	3	·
COc1ccc(S(=O)(=O)N(C)C[C@@H]2OCCCC[C@H](C)Oc3ccc(NC(=O)C4CCCCC4)cc3C(=O)N([C@@H](C)CO)C[C@@H]2C)cc1	4	-17	0	65*
C[C@@H]1CCCCO[C@@H](CN(C)C(=O)Nc2ccc(C(F)(F)F)cc2)[C@H](C)CN([C@H](C)CO)C(=O)c2cc(NS(=O)(=O)c3ccc(F)cc3)ccc2O1	-8	-32	-3	88*
